The test system of data set [1] is Plasmodium falciparum. Put plainly: Antiplasmodial activity against Plasmodium falciparum infected in PfalcHy mouse assessed as reduction in blood parasitemia level administered orally. The note with it: dose 40.0 mg/kg, route po. Type of data set: functional, organism-based. Summed up: (§1)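 Female NSG mice (22–28 g) engrafted with human erythrocytes by daily i.p./i.v. injection; once >40% circulating human RBCs, infected i.v. with P. falciparum Pf3D7 0087/N9. Oral gavage (10 mL/kg) from ~1.3% parasitemia (Day 1); 40 mg/kg QD, BID or TID for 4 days. Parasitemia in tail blood by flow cytometry (TER-119-PE, SYTO-16) and Giemsa smears; stage distribution examined on day 3.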

Data set [2] can be described thus: Toxicity in NMRI mouse assessed as adverse effect at 50 mg/kg, po measured upto 24 hrs by UP-LCMS analysis. The class given is organism-based. Conditions: in vivo. In short, it runs like this:
(§2)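 Female NMRI mice (10–12 weeks, 29–32 g), acclimatized 1 week, given a single peroral bolus of 50 mg/kg (10 mL/kg). Toxicity signs scored on a 0–6 scale at 0–2, 5, 10, 15, 30, 60, 120, 240 min and 24 h after dosing.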

Data set [3] in a line: Toxicity in NMRI mouse assessed as drug tolerance at 50 mg/kg, po measured upto 24 hrs by UP-LCMS analysis. Type of data set: organism-based. The note with it: in vivo. Summed up:
as §2

For data set [4], the system named is Plasmodium falciparum. Put plainly: Antiplasmodial activity against Plasmodium falciparum infected in NSG mouse model assessed as accumulation of circulating mature schizonts at 40 mg/kg, po measured after 3 days by giemsa staining based flow cytometry analysis. Type of data set: functional, organism-based. The note with it: time 3.0 day. Summed up:
as §1

Molecules are shown by their SMILES. Active and inactive are the calls of the source. The calls are words filed in the database; no cut-off is given here.

For `CCCN1CCCCCc2cccc(c2)C[C@@H]([C@H](O)CNC(C)(C)c2cccc(OC)c2)NC(=O)c2cccc(c2)C1=O`, the values for the Activity result in data set [1], in data set [2] and in data set [3] were “Dose-Dependent Effect”, “Non-Toxic” and “Non-Toxic”, respectively. In addition, the result in data set [4] was Active.

The record behind these values is ChEMBL document CHEMBL5360630, “Macrocyclic Peptidomimetic Plasmepsin X Inhibitors with Potent In Vitro and In Vivo Antimalarial Activity” (J Med Chem, 2023).
